# The source made the active and inactive calls. The calls are words filed in the database; no cut-off is given here.
# Columns and labels:
# [1] = biological target: T1, Aromatase (Homo sapiens, UniProt P11511); conditions: read-out: INH
# T1 sequence (P11511 whole entry): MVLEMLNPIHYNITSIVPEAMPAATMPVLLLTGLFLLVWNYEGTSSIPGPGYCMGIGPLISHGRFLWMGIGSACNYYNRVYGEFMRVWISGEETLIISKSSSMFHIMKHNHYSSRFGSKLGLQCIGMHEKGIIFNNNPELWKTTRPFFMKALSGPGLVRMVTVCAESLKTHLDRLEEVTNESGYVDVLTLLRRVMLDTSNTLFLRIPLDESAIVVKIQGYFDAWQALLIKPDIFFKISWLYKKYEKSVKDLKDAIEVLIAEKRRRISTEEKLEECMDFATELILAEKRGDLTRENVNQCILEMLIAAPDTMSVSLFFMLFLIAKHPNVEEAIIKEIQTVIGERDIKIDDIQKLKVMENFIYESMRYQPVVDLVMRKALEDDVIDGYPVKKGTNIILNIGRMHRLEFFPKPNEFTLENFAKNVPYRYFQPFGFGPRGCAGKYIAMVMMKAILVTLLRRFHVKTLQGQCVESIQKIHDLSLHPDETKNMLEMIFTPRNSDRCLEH
# [2] = Antioxidant activity assessed as DPPH scavenging activity at 340 uM after 30 mins; assay type: functional
# [3] = biological target: NAD(P)H dehydrogenase [quinone] 1 (Mus musculus) (UniProt Q64669); test: Induction of quinone reductase 1 in mouse Hepa 1c1c7 cells assessed as drug level required to double enzyme activity by MTT assay
# Sequence of NAD(P)H dehydrogenase [quinone] 1 (Mus musculus) (Q64669 whole entry): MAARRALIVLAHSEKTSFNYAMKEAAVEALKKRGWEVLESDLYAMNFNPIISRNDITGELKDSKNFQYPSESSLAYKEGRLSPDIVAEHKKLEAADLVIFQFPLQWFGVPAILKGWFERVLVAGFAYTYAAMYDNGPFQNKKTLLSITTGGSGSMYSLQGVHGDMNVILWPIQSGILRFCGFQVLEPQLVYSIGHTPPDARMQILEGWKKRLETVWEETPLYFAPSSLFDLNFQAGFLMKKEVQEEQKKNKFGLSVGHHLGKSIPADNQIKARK
# [4] = biological target: T2, Nitric oxide synthase, inducible (Mus musculus) (UniProt P29477); test: Inhibition of iNOS-mediated nitric oxide production in mouse RAW 264.7 cells at 34 uM pretreated 30 mins measured after 20 hrs by Griess reaction method relative to control; assay type: cell-based
# T2 sequence (whole entry): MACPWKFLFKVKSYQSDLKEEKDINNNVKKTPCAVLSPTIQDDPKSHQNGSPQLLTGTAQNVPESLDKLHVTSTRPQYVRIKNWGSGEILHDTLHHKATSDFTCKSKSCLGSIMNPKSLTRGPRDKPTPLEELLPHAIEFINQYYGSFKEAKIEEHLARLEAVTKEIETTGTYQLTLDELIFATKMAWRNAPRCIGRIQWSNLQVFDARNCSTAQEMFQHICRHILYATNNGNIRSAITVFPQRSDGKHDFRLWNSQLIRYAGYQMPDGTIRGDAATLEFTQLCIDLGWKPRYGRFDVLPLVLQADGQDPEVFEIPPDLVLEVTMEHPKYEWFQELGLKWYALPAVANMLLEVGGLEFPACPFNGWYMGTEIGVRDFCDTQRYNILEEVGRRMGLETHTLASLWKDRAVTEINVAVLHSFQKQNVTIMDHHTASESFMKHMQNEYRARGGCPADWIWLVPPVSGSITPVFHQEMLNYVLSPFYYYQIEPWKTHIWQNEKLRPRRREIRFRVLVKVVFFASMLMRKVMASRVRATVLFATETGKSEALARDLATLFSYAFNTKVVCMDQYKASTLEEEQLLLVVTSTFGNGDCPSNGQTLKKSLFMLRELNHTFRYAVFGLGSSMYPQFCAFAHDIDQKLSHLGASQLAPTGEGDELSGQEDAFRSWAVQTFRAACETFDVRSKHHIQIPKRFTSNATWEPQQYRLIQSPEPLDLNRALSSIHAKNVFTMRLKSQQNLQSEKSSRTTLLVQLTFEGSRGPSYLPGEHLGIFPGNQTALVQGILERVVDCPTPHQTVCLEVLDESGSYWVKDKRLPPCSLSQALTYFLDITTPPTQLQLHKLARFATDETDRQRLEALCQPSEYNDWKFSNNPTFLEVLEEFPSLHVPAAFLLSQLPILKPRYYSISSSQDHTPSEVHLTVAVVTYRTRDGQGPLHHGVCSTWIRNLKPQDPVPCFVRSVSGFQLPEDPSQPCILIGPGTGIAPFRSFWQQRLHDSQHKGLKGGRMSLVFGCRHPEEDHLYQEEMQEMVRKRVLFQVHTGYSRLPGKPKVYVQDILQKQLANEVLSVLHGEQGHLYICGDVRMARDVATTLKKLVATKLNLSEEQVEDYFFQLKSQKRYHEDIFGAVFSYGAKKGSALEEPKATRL
# How it was run: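 RAW 264.7 macrophages seeded at 1 × 10⁵ cells/well for 24 h. Compounds in phenol red-free DMEM added 30 min before LPS (1 μg/mL), then 20 h further incubation. Nitrite in medium measured by Griess reagent at 540 nm against a sodium nitrite standard curve; inhibition at 34 μM.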
# [5] = system: HEK293; test: Cytotoxicity against human HEK293 cells at 34 uM; assay type: cell-based; conditions: hek293, 34 µM
# [6] = system: RAW264.7; test: Inhibition of LPS-induced COX2 expression in mouse RAW264.7 cells at 34 uM treated 15 mins before LPS challenge measured after 18 hrs by Western blotting relative to control; assay type: functional
# How it was run: (§1)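 RAW 264.7 cells pretreated 15 min with compound (34 μM), then LPS 1 μg/mL for 18 h. Lysates (30 μg protein) run on 8% SDS-PAGE and transferred to PVDF. Blocked in 5% milk/TBST, probed for iNOS and COX-2 with HRP secondary, ECL detection, β-actin internal control. Band density relative to LPS-treated control; duplicate experiments.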
# [7] = system: RAW264.7; test: Inhibition of LPS-induced COX2 expression in mouse RAW264.7 cells at 34 uM treated 15 mins before LPS challenge measured after 18 hrs by immunoblotting; assay type: functional, cell-based
# How it was run: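 RAW 264.7 cells pretreated with samples 15 min, then LPS 1 μg/mL for 18 h. Lysates (30 μg protein) run on 8% SDS-PAGE, transferred to PVDF, probed with primary and HRP secondary antibodies, ECL detection. β-actin internal control; band density quantified relative to the LPS-only control; duplicate experiment.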
# [8] = system: HEK293; test: Inhibition of TNF-alpha-induced NF-kappaB activity expressed in HEK293 cells at 34 uM after 48 hrs by luciferase reporter gene assay relative to control; assay type: cell-based
# How it was run: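 Stably transfected 293 cells carrying an NFκB response element–luciferase reporter, exposed to TNFα plus compound for 48 h, then assayed for luciferase. Activity expressed as % of TNFα-treated control. IC₅₀ from five serial dilutions, mean of two experiments.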
# [9] = Antioxidant activity assessed as nitric oxide scavenging activity at 60 uM; assay type: functional
# How it was run: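 Compounds diluted tenfold in PBS and incubated with sodium nitroprusside (final compound 60 μM, SNP 5 mM) for 3 h at room temperature. Nitrite measured by Griess reagent, absorbance 540 nm. % inhibition given as average of triplicates ± standard deviation.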
# [10] = biological target: T3, Prostaglandin G/H synthase 1 (Ovis aries) (UniProt P05979); test: Inhibition of sheep seminal vesicles COX1 assessed as PGE2 production at 34 uM after 10 mins by ELISA relative to control
# T3 sequence (whole entry): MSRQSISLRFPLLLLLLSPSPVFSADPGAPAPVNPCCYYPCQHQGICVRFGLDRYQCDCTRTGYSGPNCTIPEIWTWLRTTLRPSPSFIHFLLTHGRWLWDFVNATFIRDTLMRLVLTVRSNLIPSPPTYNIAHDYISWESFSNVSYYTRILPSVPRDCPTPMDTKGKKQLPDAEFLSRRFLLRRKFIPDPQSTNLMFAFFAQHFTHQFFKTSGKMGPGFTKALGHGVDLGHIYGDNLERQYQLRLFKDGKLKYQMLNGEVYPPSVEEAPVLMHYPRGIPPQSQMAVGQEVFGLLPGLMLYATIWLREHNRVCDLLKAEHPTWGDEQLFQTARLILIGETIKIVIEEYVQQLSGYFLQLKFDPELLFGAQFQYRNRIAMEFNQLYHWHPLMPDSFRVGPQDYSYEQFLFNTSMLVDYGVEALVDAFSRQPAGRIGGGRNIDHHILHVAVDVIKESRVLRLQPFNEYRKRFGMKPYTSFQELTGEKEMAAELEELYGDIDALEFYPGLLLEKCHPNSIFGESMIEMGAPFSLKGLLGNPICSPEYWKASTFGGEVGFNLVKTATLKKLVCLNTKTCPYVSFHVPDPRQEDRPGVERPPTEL
# How it was run: (§2)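 Sheep seminal vesicle COX-1; reaction started with arachidonic acid, 10 min at room temperature, stopped with 27.8 μM indomethacin. PGE₂ quantified by competitive ELISA (PGE₂-acetylcholinesterase tracer, Ellman's reagent, 412 nm) against a PGE₂ standard curve. Result as % of solvent control; IC₅₀ from dose-response curves.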
# [11] = biological target: T2, Nitric oxide synthase, inducible (Mus musculus); test: Inhibition of iNOS-mediated nitric oxide production in LPS-stimulated mouse RAW 264.7 cells at 34 uM pretreated 30 mins before LPS challenge measured after 20 hrs by Griess reaction method relative to control; assay type: cell-based
# [12] = system: RAW264.7; test: Inhibition of LPS-induced iNOS expression in mouse RAW264.7 cells at 34 uM treated 15 mins before LPS challenge measured after 18 hrs by Western blotting; assay type: functional, cell-based
# How it was run: as §1
# [13] = system: MCF7; test: Cellular uptake in human MCF7 cells assessed per millions cells at 50 uM after 24 hrs by LC/MS/MS analysis; assay type: ADME, cell-based; conditions: mcf7, 24 h
# [14] = biological target: T4, Nitric oxide synthase, inducible (Mus musculus, UniProt P29477)
# T4 sequence (P29477 whole entry): T2 sequence (whole entry)
# [15] = system: HL-60; test: Cell cycle arrest in human HL60 cells assessed as accumulation at sub-G1 phase at 34 uM after 24 hrs by flow cytometry; assay type: functional
# How it was run: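 HL-60 cells (2 × 10⁵/well) exposed to samples for 24 h, then stained with NIM-DAPI nuclear isolation medium. Read by flow cytometry under UV excitation; percentage of cells in subG₁ taken from the DNA histogram.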
# [16] = biological target: T5, Prostaglandin G/H synthase 1 (Ovis aries, UniProt P05979); test: Inhibition of sheep seminal vesicles COX1 assessed as PGE2 production after 10 mins by ELISA
# T5 sequence (P05979 whole entry): T3 sequence (whole entry)
# How it was run: as §2
# [17] = system: KB; test: Cytotoxicity against human KB cells assessed as cell survival at 20 ug/ml after 72 hrs by sulforhodamine B method; assay type: functional; conditions: read-out: Activity
# How it was run: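 Sulforhodamine B assay. KB or MCF7 cells plated with samples and held 72 h at 37 °C, 5% CO₂. Fixed 1 h in 10% trichloroacetic acid, stained with 0.4% SRB in 1% acetic acid, dye taken up in 10 mM Tris.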
Structure (SMILES),inhibition at 34 µM [1] [%],inhibition [2] [%],CD [3] [µM],Activity [4],Activity [5],fold change (FC) [6],inhibition [7],inhibition [8] [%],Activity [9] [%],inhibition [10] [%],inhibition [11] [%],inhibition [12],Drug uptake [13] [pmol],IC50 [14] [µM],Activity [15] [%],IC50 [16] [µM],viability at 20 µg/mL [17] [%]
O=S(=O)([O-])Oc1ccc(/C=C/c2cc(O)cc(OS(=O)(=O)[O-])c2)cc1.[K+].[K+],22.5,6.8,> 10.1,inactive,Non-toxic,0.6,inactive,53.4,0,23.3,41.7,,,,,,
Oc1ccc(/C=C/c2cc(O)cc(O)c2)cc1 [RESVERATROL],,,,,Non-toxic,,inactive,75.7,,75.2,,Active,54.7,15,24.9,6.65,47.8
